In data set [1] the test system is HeLa. Nature of the data set: Cytotoxicity against human HeLa cells assessed as dehydrogenase activity after 24 hrs by […]. In kind it is functional. Conditions: read-out: LC50 (the source's name). The method in brief: (§1)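 Cells grown in MEM with 10% FBS at 37 °C, 5% CO2 (MCF7 also given 0.01 mg/mL insulin). Unlabeled peptides were applied over a concentration range for 24 h in OPTI-MEM with 2% FBS. Cell death was scored by Sytox Red staining for loss of plasma membrane integrity and by CCK-8 dehydrogenase activity, and LC50 was determined.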

Data set [2] is described as follows: Toxicity in mouse liver mitochondria assessed as minimum drug level required for mitochondrial disruption. The conditions noted are these: in vitro.
Data set [3] is described as follows: Toxicity in human RBC assessed as minimum drug level required for 10% hemolysis after 2 hrs. The conditions noted are these: erythrocyte. The format is cell-based. The method in brief: (§2)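 In the red blood cell lysis assay, percent lysis was normalised to melittin ([…]) as 100% lysis and PBS as 0%. HC50 is the concentration giving 50% hemolysis. The minimal hemolytic concentration is the peptide level giving 10% hemolysis.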

Data set [4] is described as follows: Toxicity in human RBC assessed as hemolytic activity after 2 hrs. The format is cell-based, Erythrocyte. The conditions noted are these: red blood cells. The method in brief:
as §2

Data set [5] concerns HeLa. The data set can be described thus: Cytotoxicity against human HeLa cells assessed as swelling and disruption of mitochondria at LC50 of 2.5 uM after 30 mins by transmission electron microscopy. The format is functional, cell-based.
In data set [6] the test system is HeLa. Nature of the data set: Cytotoxicity against human HeLa cells assessed as swelling and disruption of mitochondria at LC50 of 2.5 uM after 30 mins by calcein-AM release and quenching assay. In kind it is functional, cell-based.
Data set [7] relates to HeLa. The data set can be described thus: Induction of apoptosis in human HeLa cells assessed as increase in DNA fragmentation at 2.5 uM by TUNEL assay. The conditions noted are these: TDE = time-dependent effect. In kind it is functional, cell-based. A digest of the protocol:
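HeLa cells were treated with 2.5 µM peptide and sampled over time. DNA fragmentation in fixed, washed cells was detected by TUNEL using the APO-BrdU kit per the manufacturer.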

Data set [8] has as its system HeLa. Nature of the data set: Cytotoxicity against human HeLa cells assessed as loss of mitochondrial membrane integrity at LC50 of 2.5 uM by flow cytometry. A general note: A flow cytometer gives signals particle by particle.
Data set [9] in a line: Octanol-water partition coefficient, log P at pH 7.4. In kind it is physicochemical. The method in brief:
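Thiazole orange-labelled peptides were partitioned between 1-octanol and 10 mM Tris, pH 7.4. LogP is the mean with sd of three trials.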

The nature of data set [10]: Cytotoxicity against human MRC5 cells assessed as dehydrogenase activity after 24 hrs by […]. Conditions: read-out: LC50. In kind it is cell-based. A digest of the protocol: as §1
For data set [11], the system named is HeLa. Nature of the data set: Induction of apoptosis in human HeLa cells assessed as caspase 9 activation at 2.5 uM. In kind it is functional, cell-based. The method in brief: (§3)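 After peptide treatment, HeLa cells were trypsinized, pelleted and washed. They were then stained either with FITC anti-activated caspase 3 or with anti-activated caspase 9 plus an anti-goat AlexaFluor 555 secondary. Cells were washed again and read by flow cytometry. Staurosporine-treated cells served as the positive control.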

The subject of the next data set is FaDu. Nature of the data set: Cytotoxicity against human FADU cells assessed as dehydrogenase activity after 24 hrs by […]. Conditions: read-out: LC50 (the source's name). In kind it is functional. The method in brief: as §1
In data set [12] the test system is HeLa. Nature of the data set: Cytotoxicity against human HeLa cells assessed as swelling and disruption of mitochondria at LC50 of 2.5 uM after 30 mins by fluorescence imaging using DAPI nuclear staining. In kind it is functional, cell-based.
A further data set concerns DU-145. Nature of the data set: Cytotoxicity against human DU145 cells assessed as dehydrogenase activity after 24 hrs by […]. The format is functional. Conditions: DU-145, 24 h, read-out: LC50 (the source's name). A digest of the protocol: as §1
Data set [13] concerns HeLa. Nature of the data set: Cytotoxicity against human HeLa cells assessed as loss of plasma membrane integrity at LC50 of 2.5 uM by sytox red staining-based flow cytometry. In kind it is functional, cell-based.
The test system of data set [14] is HeLa. The data set can be described thus: Induction of apoptosis in human HeLa cells assessed as caspase 3 activation at 2.5 uM. In kind it is functional, cell-based. The method in brief:
as §3

In a further data set the test system is MCF7. Nature of the data set: Cytotoxicity against human MCF7 cells assessed as dehydrogenase activity after 24 hrs by […]. In kind it is functional. Conditions: MCF7, 24 h, read-out: LC50 (the source's name). A digest of the protocol: as §1
The nature of data set [15]: Cytotoxicity against human KS1767 cells assessed as dehydrogenase activity after 48 hrs by […]. In kind it is functional. The conditions noted are these: KS1767, 48 h, read-out: LC50 (the source's name). The method in brief: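 KS1767 cells were kept in DMEM with 10% FBS. Integrin-homing (CNGRC) peptide conjugates were incubated over a concentration range for 48 h in OPTI-MEM with 2% FBS. Death was read by Sytox Red viability staining and CCK-8 dehydrogenase activity, and LC50 was determined.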

In data set [16] the test system is MDA-MB-231. The data set can be described thus: Cytotoxicity against human MDA-MB-231 cells assessed as dehydrogenase activity after 48 hrs by […]. In kind it is functional. The conditions noted are these: MDA-MB-231, 48 h, read-out: LC50 (the source's name).
In data set [17] the test system is MDA-MB-231. The data set can be described thus: Specificity index, ratio of LC50 for human MDA-MB-231 cells to LC50 for human KS1767 cells. In kind it is functional.

Activity calls are given as the source filed them. The rule behind the calls is not given here.

`CCCCCCC(NC(=O)C(N)CCCCN)C(=O)NC(C)C(=O)NC(CCCCN)C(=O)NC(CCCCCC)C(=O)NC(C)C(=O)NC(CCCCN)C(=O)NC(CCCCN)C(=O)NC(CCCCCC)C(=O)NC(C)C(=O)NC(CCCCN)C(=O)NC(CCCCCC)C(=O)NC(C)C(=O)NC(CCCCN)C(=O)O` (racemic): the CC50 in the data set on HeLa [1] worked out at 3.7 µM. For the same compound, the values for the Activity in data set [2] and in [3] were 3.1 µM and greater than 100 µM, respectively. In data set [4], the HC50 at 2 h is greater than 100 µM.
For `CC(NC(=O)C(CC1CCCCC1)NC(=O)C(N)CCCCN)C(=O)NC(CCCCN)C(=O)NC(CC1CCCCC1)C(=O)NC(C)C(=O)NC(CCCCN)C(=O)NC(CCCCN)C(=O)NC(CC1CCCCC1)C(=O)NC(C)C(=O)NC(CCCCN)C(=O)NC(CC1CCCCC1)C(=O)NC(C)C(=O)NC(CCCCN)C(=O)O` (racemic), the CC50 with HeLa [1] stood at 6.5 µM. For the same compound, the Activity was 6.3 µM in data set [2] and greater than 100 µM in data set [3]. Also, in data set [4], the HC50 at 2 h is greater than 100 µM.
`C[C@@H](NC(=O)[C@@H](CC1CCCCC1)NC(=O)[C@H](N)CCCCN)C(=O)N[C@H](CCCCN)C(=O)N[C@H](CC1CCCCC1)C(=O)N[C@H](C)C(=O)N[C@H](CCCCN)C(=O)N[C@H](CCCCN)C(=O)N[C@H](CC1CCCCC1)C(=O)N[C@H](C)C(=O)N[C@H](CCCCN)C(=O)N[C@H](CC1CCCCC1)C(=O)N[C@H](C)C(=O)N[C@H](CCCCN)C(=O)O`: the CC50 in the data set with HeLa [1] turned out to be 2.3 µM; in the data set with FaDu, 3.3 µM; with DU-145, 2 µM; in the data set on MCF7 it was 2 µM. Further, the result in the data set on HeLa [5], with HeLa [6], with HeLa [8], in the data set with HeLa [11], in the data set with HeLa [12] and in the data set on HeLa [13] was Active. In addition, in the data set on HeLa [14], the outcome was Active. Also, the results for the Activity result (with HeLa [7]; in data set [2]; in data set [3]) were “tde”, 1.3 µM and 9 µM, respectively. The pH-dependent lipophilicity (logD) in [9] is -1.73. In addition, the CC50 at 24 h in data set [10] was determined as 5.8 µM. Besides, the HC50 at 2 h in data set [4] is greater than 42 µM.
On to `CC(C)C[C@@H](NC(=O)[C@@H](CCCCN)NC(=O)[C@H](CS)NC(=O)[C@H](CCCNC(=N)N)NC(=O)CNC(=O)[C@H](CC(N)=O)NC(=O)[C@@H](N)CS)C(=O)N[C@H](C)C(=O)N[C@H](CCCCN)C(=O)N[C@H](CC(C)C)C(=O)N[C@H](C)C(=O)N[C@H](CCCCN)C(=O)N[C@H](CCCCN)C(=O)N[C@H](CC(C)C)C(=O)N[C@H](C)C(=O)N[C@H](CCCCN)C(=O)N[C@H](CC(C)C)C(=O)N[C@H](C)C(=O)N[C@H](CCCCN)C(=O)O`, for which the CC50 in data set [15] came out at 63 µM; in the data set with MDA-MB-231 [16] it was 144 µM. In addition, in the data set with MDA-MB-231 [17], the Ratio is 2.3.
Consider `CC(C)CC(NC(=O)C(N)CCCCN)C(=O)NC(C)C(=O)NC(CCCCN)C(=O)NC(CC(C)C)C(=O)NC(C)C(=O)NC(CCCCN)C(=O)NC(CCCCN)C(=O)NC(CC(C)C)C(=O)NC(C)C(=O)NC(CCCCN)C(=O)NC(CC(C)C)C(=O)NC(C)C(=O)NC(CCCCN)C(=O)O` (racemic), for which the CC50 with HeLa [1] worked out at 160 µM. Also, the values for the Activity in [2] and in data set [3] were 200 µM and greater than 100 µM, respectively. In addition, in data set [4], the concentration for 50% haemolysis (HC50) at 2 h is greater than 100 µM.
Consider `CCCCCC[C@@H](NC(=O)[C@H](N)CCCCN)C(=O)N[C@H](C)C(=O)N[C@H](CCCCN)C(=O)N[C@H](CCCCCC)C(=O)N[C@H](C)C(=O)N[C@H](CCCCN)C(=O)N[C@H](CCCCN)C(=O)N[C@H](CCCCCC)C(=O)N[C@H](C)C(=O)N[C@H](CCCCN)C(=O)N[C@H](CCCCCC)C(=O)N[C@H](C)C(=O)N[C@H](CCCCN)C(=O)O`, for which the CC50 with HeLa [1] was determined as 2.5 µM; in the data set on FaDu, 2.8 µM; in the data set with DU-145, 2 µM; with MCF7 it was 2.2 µM. Besides, the Activity was 2.5 µM in [2] and 8 µM in [3]. The CC50 at 24 h in [10] was 2.8 µM. The HC50 at 2 h in data set [4] is 31 µM.
For `C[C@@H](NC(=O)[C@@H](CC1CCCCC1)NC(=O)[C@@H](CCCCN)NC(=O)[C@H](CS)NC(=O)[C@H](CCCNC(=N)N)NC(=O)CNC(=O)[C@H](CC(N)=O)NC(=O)[C@@H](N)CS)C(=O)N[C@H](CCCCN)C(=O)N[C@H](CC1CCCCC1)C(=O)N[C@H](C)C(=O)N[C@H](CCCCN)C(=O)N[C@H](CCCCN)C(=O)N[C@H](CC1CCCCC1)C(=O)N[C@H](C)C(=O)N[C@H](CCCCN)C(=O)N[C@H](CC1CCCCC1)C(=O)N[C@H](C)C(=O)N[C@H](CCCCN)C(=O)O`, the CC50 in [15] was found to be 7 µM; with MDA-MB-231 [16], 17 µM. The Ratio in the data set with MDA-MB-231 [17] came to 2.7.
Compound `C[C@@H](NC(=O)[C@@H](Cc1ccccc1)NC(=O)[C@H](N)CCCCN)C(=O)N[C@H](CCCCN)C(=O)N[C@H](Cc1ccccc1)C(=O)N[C@H](C)C(=O)N[C@H](CCCCN)C(=O)N[C@H](CCCCN)C(=O)N[C@H](Cc1ccccc1)C(=O)N[C@H](C)C(=O)N[C@H](CCCCN)C(=O)N[C@H](Cc1ccccc1)C(=O)N[C@H](C)C(=O)N[C@H](CCCCN)C(=O)O` showed a logD in data set [9] of -2.52.
`CC(C)C[C@@H](NC(=O)[C@H](N)CCCCN)C(=O)N[C@H](C)C(=O)N[C@H](CCCCN)C(=O)N[C@H](CC(C)C)C(=O)N[C@H](C)C(=O)N[C@H](CCCCN)C(=O)N[C@H](CCCCN)C(=O)N[C@H](CC(C)C)C(=O)N[C@H](C)C(=O)N[C@H](CCCCN)C(=O)N[C@H](CC(C)C)C(=O)N[C@H](C)C(=O)N[C@H](CCCCN)C(=O)O`: the CC50 with HeLa [1] is 350 µM; with FaDu it was greater than 200 µM; in the data set on DU-145 it was greater than 300 µM; in the data set with MCF7, greater than 300 µM. The compound also gave a logD in data set [9] of -2.3. Also, the values for the Activity in data set [2] and in data set [3] were 200 µM and greater than 100 µM, respectively. Moreover, the CC50 at 24 h in data set [10] is greater than 200 µM. The 50% haemolytic concentration (HC50) at 2 h in data set [4] was greater than 100 µM.

A word on the HC50: it is the concentration that lyses half of the red blood cells. By logD is commonly meant lipophilicity at a set pH, counting ionised and neutral species. A lower logD goes with a more hydrophilic compound.

These data come from ChEMBL document CHEMBL1138505, “Engineered apoptosis-inducing peptides with enhanced mitochondrial localization and potency” (J Med Chem, 2009).
